This note sets out measurements from ChEMBL document CHEMBL1148647, “Structure-activity relationship studies on a series of novel, substituted 1-benzyl-5-phenyltetrazole P2X7 antagonists” (J Med Chem, 2006).

The structures appear in SMILES notation. Activity calls are given as the source filed them. Bounds are passed on as bounds.

In data set [1] the target is T1, P2X purinoceptor 7 (Rattus norvegicus, UniProt Q64663).
T1 sequence (Q64663 whole entry): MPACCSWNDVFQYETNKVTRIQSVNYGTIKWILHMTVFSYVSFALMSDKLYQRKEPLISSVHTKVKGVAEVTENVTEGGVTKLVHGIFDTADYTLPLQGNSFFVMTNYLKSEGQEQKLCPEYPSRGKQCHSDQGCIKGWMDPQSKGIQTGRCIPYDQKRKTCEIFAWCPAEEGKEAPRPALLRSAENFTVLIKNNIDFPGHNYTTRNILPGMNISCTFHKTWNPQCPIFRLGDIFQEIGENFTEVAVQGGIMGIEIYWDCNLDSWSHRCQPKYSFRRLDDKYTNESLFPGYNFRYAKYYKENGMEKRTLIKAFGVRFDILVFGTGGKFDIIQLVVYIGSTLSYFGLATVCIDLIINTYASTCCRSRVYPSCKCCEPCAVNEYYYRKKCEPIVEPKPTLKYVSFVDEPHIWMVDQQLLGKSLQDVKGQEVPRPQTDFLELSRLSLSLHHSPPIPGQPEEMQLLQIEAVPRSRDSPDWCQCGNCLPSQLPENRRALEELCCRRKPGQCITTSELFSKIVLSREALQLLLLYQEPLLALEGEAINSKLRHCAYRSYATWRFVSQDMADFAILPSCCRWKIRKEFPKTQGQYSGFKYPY
Kind of data set: Antagonist activity at rat P2X7 receptor expressed in human 1321N1 cells assessed as inhibition of calcium flux by FLIPR. Format: functional, cell-based. An outline of the steps: (§1)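 Recombinant P2X7 (human or rat) stably transfected into human 1321N1 astrocytoma cells lacking endogenous P2X receptor function. Fluo-4 calcium dye, FLIPR read-out. 5-min antagonist pretreatment, then BzATP agonist. IC50 determined.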
On the technique in general: Calcium flux is commonly read through the fluorescence of an indicator in the cells.

For data set [2], the system named is THP-1. Briefly: Inhibition of ILbeta production in human THP1 cells. Format: functional, cell-based. The essentials: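 Human THP-1 cells differentiated with LPS and IFNγ, then stimulated with BzATP for 30 min in presence of test compound. Released IL-1β quantified by EIA.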
In data set [3] the target is T2, P2X purinoceptor 7 (Homo sapiens, UniProt Q99572).
T2 sequence (Q99572 whole entry): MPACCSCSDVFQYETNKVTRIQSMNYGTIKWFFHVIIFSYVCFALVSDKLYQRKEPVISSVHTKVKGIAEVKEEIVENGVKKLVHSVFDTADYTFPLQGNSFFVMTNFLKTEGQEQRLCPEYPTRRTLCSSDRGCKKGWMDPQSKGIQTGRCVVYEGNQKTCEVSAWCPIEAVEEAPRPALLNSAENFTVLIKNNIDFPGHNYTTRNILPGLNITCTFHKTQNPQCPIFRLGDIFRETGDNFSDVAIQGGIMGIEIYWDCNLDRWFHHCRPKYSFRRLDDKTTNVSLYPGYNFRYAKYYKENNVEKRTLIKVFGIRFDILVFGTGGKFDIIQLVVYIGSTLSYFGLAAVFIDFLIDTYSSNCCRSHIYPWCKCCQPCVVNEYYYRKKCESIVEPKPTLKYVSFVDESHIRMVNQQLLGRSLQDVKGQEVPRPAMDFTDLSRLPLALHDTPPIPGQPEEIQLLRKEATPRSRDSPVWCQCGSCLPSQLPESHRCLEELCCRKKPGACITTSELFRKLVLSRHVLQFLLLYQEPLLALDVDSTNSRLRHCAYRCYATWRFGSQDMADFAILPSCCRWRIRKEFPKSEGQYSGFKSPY
Briefly: Antagonist activity at human P2X7 receptor expressed in human 1321N1 cells assessed as inhibition of calcium flux by FLIPR. Format: functional, cell-based. The essentials:
as §1

The subject of data set [4] is THP-1. Briefly: Ability to block pore formation in human THP1 cells assessed as inhibition of YO-PRO-1 diiodide dye uptake. Format: functional, cell-based. The essentials: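 Differentiated human THP-1 cells stimulated with agonist BzATP for 1 h in presence of test compound. Pore formation read as inhibition of cellular uptake of the impermeable dye YO-PRO-1 diiodide.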

In data set [5] the test system is Rattus norvegicus. Kind of data set: Reversal of mechanical allodynia in L5/L6 spinal nerve tight ligation model of neuropathic pain in ip dosed rat. Format: functional. The essentials: (§2)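 Spinal nerve ligation (L5/L6, Chung) done 7-14 days before testing. Antagonist given ip at 10-300 µmol/kg. Von Frey hair applied 30 min after dosing. Paw withdrawal threshold on injured (left) side compared with contralateral paw. ED50 and maximal response relative to contralateral side derived.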

The test system of data set [6] is Rattus norvegicus. Briefly: Reversal of mechanical allodynia in L5/L6 spinal nerve tight ligation model of neuropathic pain in ip dosed rat relative to control. Format: functional. An outline of the steps:
as §2

The nature of data set [7]: Oral bioavailability in rat at 10 umol/kg, ip. The following applies: in vivo, intraperitoneal, read-out: Activity. Format: ADME, organism-based.
Data set [8] is described as follows: Half life in rat at 10 umol/kg. The following applies: in vivo. Format: ADME, organism-based.
For data set [9], the system named is Rattus norvegicus. Briefly: Impairment of motor function in rat by rotarod assay up to 300 umol/kg, ip. Format: functional, organism-based. The essentials:
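Accelerating rotarod, ip dosing up to 300 µmol/kg. Time for the animal to fall from the rod recorded.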
In general terms: In the rotarod test animals must keep their balance on a rotating rod.

In general, IC50 refers to the concentration at which inhibition is half-maximal. With `Fc1ccc(-n2nnnc2Cc2cccnc2)c(Cl)c1Cl`, the figures for the 50% inhibitory concentration (IC50) on P2X purinoceptor 7 [1], in the data set with THP-1 [2] and on P2X purinoceptor 7 [3] were 100 nM, 39.8 nM and 25.1 nM, respectively.

With `Cc1ccccc1Cn1nnnc1-c1cccc(Cl)c1Cl`, the concentration for half-maximal inhibition (IC50) is 126 nM with THP-1 [4], 63.1 nM on P2X purinoceptor 7 [1], 158 nM in the data set on THP-1 [2] and 15.8 nM at P2X purinoceptor 7 [3].

Turning to `c1ccc(Cn2nnnc2-c2cccc3ncccc23)cc1`, the half-maximal inhibitory concentration (IC50) in the data set with THP-1 [4] was over 10000 nM; at P2X purinoceptor 7 [3] it was 15800 nM.

Take `Fc1ccc(-n2nnnc2Cc2cccnc2)c(Cl)c1C(F)(F)F`: the IC50 in the data set on THP-1 [4] is 158 nM; at P2X purinoceptor 7 [3], 20 nM.

Regarding `Clc1cccc(-c2nnnn2Cc2ccncc2)c1Cl`, the IC50 with THP-1 [4] was 2000 nM; on P2X purinoceptor 7 [1], 3160 nM; in the data set with THP-1 [2], 20000 nM; at P2X purinoceptor 7 [3] it was 794 nM.

For `Fc1ccc(-c2nnnn2Cc2cccnc2)c(Cl)c1Cl`, the values for the half-maximal inhibitory concentration (IC50) in the data set with THP-1 [4] and at P2X purinoceptor 7 [3] were 398 nM and 12.6 nM, respectively.

In the case of `O=C(NCC12CC3CC(CC(C3)C1)C2)c1cccc(Cl)c1Cl`, at P2X purinoceptor 7 [3], the concentration for half-maximal inhibition (IC50) is 63.1 nM.

Consider `Clc1ccc(-c2nnnn2Cc2cccnc2)cc1Cl`, for which the half-maximal inhibitory concentration (IC50) was 7940 nM with THP-1 [4] and 3980 nM on P2X purinoceptor 7 [3].

In the case of `Fc1c(-c2nnnn2Cc2cccnc2)cccc1C(F)(F)F`, the IC50 in the data set with THP-1 [4] was 501 nM; at P2X purinoceptor 7 [1], 79.4 nM; in the data set on THP-1 [2], 501 nM; at P2X purinoceptor 7 [3] it was 63.1 nM.

Consider `Clc1c(-c2nnnn2Cc2ccccc2)ccc(N2CCCC2)c1Cl`, for which the IC50 at P2X purinoceptor 7 [3] is over 10000 nM.

For `Clc1ccc(-c2nnnn2Cc2cccnc2)c(Cl)c1Cl`, the figures for the concentration for half-maximal inhibition (IC50) with THP-1 [4] and at P2X purinoceptor 7 [3] were 1350 nM and 200 nM, respectively.

For `c1ccc(Cn2nnnc2-c2cccc3cccnc23)cc1`, the IC50 on P2X purinoceptor 7 [3] is 25100 nM.

Turning to `Cc1ncccc1Cn1nnnc1-c1cccc(Cl)c1Cl`, the half-inhibitory concentration (IC50) in the data set on THP-1 [4] is 200 nM; at P2X purinoceptor 7 [1], 200 nM; in the data set with THP-1 [2] it was 158 nM; at P2X purinoceptor 7 [3], 31.6 nM.

On to `FC(F)(F)c1cccc(-n2nnnc2Cc2cccnc2)c1Cl`, for which the half-inhibitory concentration (IC50) was 50.1 nM in the data set on THP-1 [4], 50.1 nM on P2X purinoceptor 7 [1], 25.1 nM in the data set with THP-1 [2] and 12.6 nM at P2X purinoceptor 7 [3].

For `FC(F)(F)c1cccc(-c2nnnn2Cc2cccnc2)c1Cl`, the concentration for half-maximal inhibition (IC50) was 158 nM with THP-1 [4], 63.1 nM on P2X purinoceptor 7 [1], 79.4 nM in the data set with THP-1 [2] and 12.6 nM on P2X purinoceptor 7 [3].

As for `Clc1cccc(-c2nnnn2CCc2cccnc2)c1Cl`, the half-maximal inhibitory concentration (IC50) in the data set on THP-1 [4] was over 10000 nM; on P2X purinoceptor 7 [3], 12600 nM.

Regarding `Cc1nc(C)c(Cn2nnnc2-c2cccc(Cl)c2Cl)s1`, the half-inhibitory concentration (IC50) was 251 nM with THP-1 [4], 1260 nM on P2X purinoceptor 7 [1] and 50.1 nM on P2X purinoceptor 7 [3].

Take `c1ccc(Cn2nnnc2-c2ccncc2)cc1`: on P2X purinoceptor 7 [3], the IC50 was 31600 nM.

On to `c1ccc(-c2nnnn2Cc2cccnc2)cc1`, for which the IC50 was over 10000 nM in the data set on THP-1 [4] and 25100 nM at P2X purinoceptor 7 [3].

Consider `COc1cccc(-c2nnnn2Cc2ccccc2Cl)c1OC`, for which the IC50 is over 10000 nM with THP-1 [4] and 3980 nM at P2X purinoceptor 7 [3].

With `Clc1ccc(Cl)c(-c2nnnn2Cc2cccnc2)c1`, the IC50 in the data set with THP-1 [4] is over 10000 nM; at P2X purinoceptor 7 [3], 15800 nM.

Consider `Clc1cccc(-c2nnnn2Cc2ccccn2)c1Cl`, for which the results for the 50% inhibitory concentration (IC50) in the data set on THP-1 [4] and on P2X purinoceptor 7 [3] were 2000 nM and 501 nM, respectively.

`Cc1ccccc1Cn1nnnc1-c1cccc(C)c1C`: the 50% inhibitory concentration (IC50) in the data set on THP-1 [4] was 1260 nM; at P2X purinoceptor 7 [3], 251 nM.

The term ED50 denotes the midpoint of the dose-response relation. As usually defined, the half-life is the time in which the quantity being followed falls by half. Low readings indicate fast loss, high ones slow loss. `Clc1cccc(-c2nnnn2Cc2cccnc2)c1Cl`: the ED50 in the data set with Rattus norvegicus [5] was found to be 76 µmol/kg. For the same compound, the IC50 with THP-1 [4] is 200 nM; at P2X purinoceptor 7 [1], 316 nM; in the data set with THP-1 [2] it was 398 nM. For the same compound, the Activity in the data set on Rattus norvegicus [6] was found to be 78%. Further, in data set [7], the bioavailability stood at 19%. In data set [8], the half-life is 1 h. Moreover, the outcome with Rattus norvegicus [9] was inactive.

Take `Fc1cccc(-c2nnnn2Cc2cccnc2)c1C(F)(F)F`: the IC50 at P2X purinoceptor 7 [3] was 631 nM.

For `Clc1cccc(-c2nnnn2Cc2ccccc2)c1Cl`, the figures for the 50% inhibitory concentration (IC50) in the data set on THP-1 [4], on P2X purinoceptor 7 [1] and on P2X purinoceptor 7 [3] were 501 nM, 79.4 nM and 39.8 nM, respectively.

For the compound `Clc1cccc(-n2nnnc2Cc2cccnc2)c1Cl`, the IC50 was 398 nM in the data set with THP-1 [4] and 100 nM on P2X purinoceptor 7 [3].

In the case of `Cc1noc(C)c1Cn1nnnc1-c1cccc(Cl)c1Cl`, the 50% inhibitory concentration (IC50) is 794 nM with THP-1 [4] and 158 nM at P2X purinoceptor 7 [3].

With `Clc1cccc(-c2nnnn2Cc2cccnc2)c1`, the IC50 in the data set on THP-1 [4] is over 10000 nM; at P2X purinoceptor 7 [3], 7940 nM.

For `Clc1ccccc1-c1nnnn1Cc1cccnc1`, the IC50 on P2X purinoceptor 7 [3] was 15800 nM.
